# From ChEMBL document CHEMBL1138484, “Synthesis and antiviral activity of 7-benzyl-4-hydroxy-1,5-naphthyridin-2(1H)-one HIV integrase inhibitors” (J Med Chem, 2009)
# pIC50: −log10 of the molar value.
# Tests used:
# [1] = Inhibition of HIV recombinant integrase strand transfer assay; design: species or system Human immunodeficiency virus
# Summary of the method: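 Recombinant integrase (2 µM) preassembled with biotinylated donor DNA on streptavidin SPA beads (MOPS pH 7.2, MgCl₂, DTT, 5 min, 37 °C), then washed. Compound in DMSO (6.7% final) preincubated 60 min at 37 °C. [³H] target DNA added at 7 nM final, strand transfer run 25-45 min at 37 °C, EDTA quench, SPA readout. Mean ± standard error.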
# [2] = system: Human immunodeficiency virus; assay: Antiviral activity against pseudotype HIV after 2 days in absence of human serum albumin; type: functional, organism-based; conditions: Human immunodeficiency virus 1, 48 h
# Summary of the method: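 VSV-G-pseudotyped HIV vector carrying luciferase, harvested from transfected 293T cells. Target 293T cells (2 × 10^4 per well) mixed with vector at about 100K CPM and plated onto compounds in DMEM + 10% FCS. Incubated 2 days at 37 °C, 5% CO2. Luciferase read by Steady Glo luminescence. Values are means ± standard error (N > 1).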
# [3] = system: Human immunodeficiency virus 1; assay: Antiviral activity against HIV1 3B infected in human MT4 cells assessed as inhibition of virus-induced cytopathic effect after 5 days by MTS method; type: functional, organism-based; conditions: Human immunodeficiency virus 1, 3B, MT4, 120 h
# Summary of the method: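 HIV-1 IIIB infection of MT-4 cells (HTLV-1 transformed) for 1 h at 37 °C, 5% CO2. Cells then added to compounds prediluted in RPMI with FBS and gentamicin; final assay medium had 15% FBS and 10% T-cell growth factor. Incubated 5 days at 37 °C. Virus-induced cytopathic effect read by MTS staining, OD 492 nm. Cytotoxicity measured in parallel.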
# MT4 [4] = assay: Cytotoxicity against human MT4 cells up to 8 to 10 uM after 5 days by MTS assay; type: cell-based; conditions: mt4, 120 h
# Summary of the method: (§1)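 MT-4 cells in RPMI with 15% FBS, 10% T-cell growth factor and 10 µg/mL gentamicin, cultured 5 days at 37 °C, 5% CO₂. Compound-induced cytotoxicity (CCIC50) measured by MTS staining at OD 492 nm, in parallel with the HIV-1 IIIB antiviral MTS readout in the same cell line.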
# [5] = Cytotoxicity against human MT4 cells after 5 days by MTS assay; type: cell-based; conditions: read-out: CCIC50; summary of the method: as §1
# [6] = system: Human immunodeficiency virus; assay: Antiviral activity against pseudotype HIV after 2 days in presence 40 mg/mL human serum albumin; type: functional, organism-based; conditions: Human immunodeficiency virus 1, 48 h
# Summary of the method: (§2)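 Pseudotyped HIV luciferase assay in 293T cells (2 × 10^4 per well), 2 days at 37 °C in DMEM + 10% FCS, luminescence read-out. Run with and without added serum protein, 40 mg/mL HSA. Line 5 is the ratio of the IC50 with HSA to the IC50 without.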
# MT4 [7] = assay: Cytotoxicity against human MT4 cells up to =>7 uM after 5 days by MTS assay; type: cell-based; conditions: mt4, 120 h; summary of the method: as §1
# [8] = Therapeutic index, ratio of CCIC50 for human MT4 cells to IC50 for HIV1 3B; type: cell-based; summary of the method: as §1
# [9] = system: Human immunodeficiency virus 1; assay: Antiviral activity against HIV1 3B infected in human MT4 cells assessed as inhibition of virus-induced cytopathic effect albumin after 5 days by MTS method in presence of 40 mg/mL human serum albumin; type: functional, organism-based; conditions: Human immunodeficiency virus 1, 3B, MT4, 120 h
# Summary of the method: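 HIV-1 IIIB infection of MT-4 cells for 1 h at 37 °C, then cells added to prediluted compounds in RPMI with 15% FBS, 10% T-cell growth factor, 10 µg/mL gentamicin, plus 40 mg/mL HSA. 5 days at 37 °C, 5% CO₂. Cytopathic effect read by MTS staining at OD 492 nm. Mean ± standard error where N > 1.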
# [10] = Clearance in CD rat at 1 mg/kg, iv; type: ADME, organism-based; design: dose 1 mg/kg, route intravenous; conditions: in vivo
# Summary of the method: (§3)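 Male CD rats, n = 2, given 1 mg/kg iv (1 mL/kg, fasted) in 10% DMSO/15% Solutol/75% 0.05 M […]. Blood drawn via implanted venous cannula at timed intervals over 24 h, EDTA plasma analysed by LC/MS/MS.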
# [11] = Oral bioavailability in fasted CD rat at 5 mg/kg; type: ADME, organism-based; conditions: in vivo
# Summary of the method: (§4)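 Male CD rats, n = 2 per arm, dosed 5 mg/kg po (5 mL/kg) in 10% DMSO/15% Solutol/75% 0.05 M […]. Fasted arm had food removed the evening before and returned 4 h post-dose; other arm nonfasted. Cannula blood sampled over 24 h, EDTA plasma by LC/MS/MS. Bioavailability referenced to the 1 mg/kg iv arm.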
# [12] = Oral bioavailability in non fasted CD rat at 5 mg/kg; type: ADME, organism-based; conditions: in vivo; summary of the method: as §4
# [13] = system: Human immunodeficiency virus 1; assay: Ratio of IC50 for HIV1 3B in presence of human serum albumin to IC50 for HIV1 3B in absence of human serum albumin; type: functional
# Summary of the method: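 MT-4/HIV-1 IIIB MTS cytopathic-effect assay, 5 days at 37 °C, run in standard medium and again with 40 mg/mL HSA added. The ratio compares the IC50 with HSA to the IC50 without.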
# Rattus norvegicus = assay: Hepatic blood flow in CD rat at 1 mg/kg, iv; type: ADME, organism-based, Liver; design: dose 1 mg/kg, route intravenous; conditions: in vivo
# [14] = Volume of distribution at steady state in CD rat at 1 mg/kg, iv; type: ADME, organism-based; design: dose 1 mg/kg, route intravenous; conditions: in vivo, read-out: Vdss; summary of the method: as §3
# [15] = system: Human immunodeficiency virus; assay: Ratio of IC50 for pseudotype HIV in presence of human serum albumin to IC50 for pseudotype HIV in absence of human serum albumin; type: functional; summary of the method: as §2
SMILES,pIC50 [1],pIC50 [2],pIC50 [3],CC50 at 120 h [5],pIC50 [6],Activity (MT4 [7]),further results
COCCNC(=O)c1c(O)c2ncc(Cc3ccccc3)cc2[nH]c1=O,8.15,7.85,7.04,> 10000 nM,7.23,–,Activity (MT4 [4]): Non-toxic
CCOC(=O)c1c(O)c2ncc(Cc3ccc(F)cc3)cc2n(CC2CC2)c1=O,7.82,6.45,–,–,–,–,–
CC(C)CNC(=O)c1c(O)c2ncc(Cc3ccc(F)cc3)cc2[nH]c1=O,8.22,8.40,7.17,7000 nM,5.60,Non-toxic,selectivity ratio [8]: > 100
CCNC(=O)c1c(O)c2ncc(Cc3ccc(F)cc3)cc2n(C)c1=O,8.40,8.80,8.46,> 50000 nM,6.18,Non-toxic,pIC50 [9]: 5.40
COCCNC(=O)c1c(O)c2ncc(Cc3ccc(F)cc3)cc2n(C)c1=O,8.40,8.70,8.30,> 20000 nM,7.30,–,clearance [10]: 11.8 mL/min/kg; bioavailability [11]: 25%; pIC50 [9]: 7.32; bioavailability [12]: 20%; Ratio IC50 [13]: <10; QH (Rattus norvegicus): 20%; Vd [14]: 0.6 L/kg
CCOC(=O)c1c(O)c2ncc(Cc3ccccc3)cc2[nH]c1=O,8.52,5.43,< 4.40,103000 nM,–,–,–
CCOC(=O)c1c(O)c2ncc(Cc3ccc(F)cc3)cc2[nH]c1=O,7.89,5.92,5.92,–,–,–,–
NC(=O)c1c(O)c2ncc(Cc3ccc(F)cc3)cc2[nH]c1=O,7.35,7.18,–,–,6.18,–,Ratio IC50 [15]: 10
COCCNC(=O)c1c(O)c2ncc(Cc3ccc(F)cc3)cc2[nH]c1=O,8.30,8.38,7.44,> 8000 nM,7.44,–,Activity (MT4 [4]): Non-toxic
COC(=O)c1c(O)c2ncccc2[nH]c1=O,< 3.30,< 4.85,< 3.90,> 125000 nM,–,–,–
CNC(=O)c1c(O)c2ncc(Cc3ccc(F)cc3)cc2[nH]c1=O,8.22,8.47,7.52,> 8000 nM,6.92,Non-toxic,selectivity ratio [8]: > 100
CCOC(=O)c1c(O)c2ncc(Cc3ccc(F)cc3)cc2n(C)c1=O,8.22,7.11,5.89,6000 nM,4.92,–,–
CNC(=O)c1c(O)c2ncc(Cc3ccc(F)cc3)cc2n(C)c1=O,8.39,8.85,7.96,20000 nM,7.24,Non-toxic,–
COC(=O)c1c(O)c2ncc(Cc3ccccc3)cc2[nH]c1=O,8.10,4.85,< 3.90,> 125000 nM,–,–,–
CCOC(=O)c1c(O)c2ncc(Cc3ccc(F)cc3)cc2n(CC(C)C)c1=O,7.66,6.81,–,–,–,–,–
O=C(NC1CC1)c1c(O)c2ncc(Cc3ccc(F)cc3)cc2[nH]c1=O,8.00,8.10,7.11,> 8000 nM,< 4.85,Non-toxic,selectivity ratio [8]: > 100
